Assay outcomes (PubChem)
In the library only some 4.2% were active in any assay of this set; here they are far more common.
HDAC3 inh – HDAC3 deacetylase inhibitors, primary screen, biochemical, fluorescence, cell-free homogeneous; inhibition, % at 8.3 µM; Histone deacetylase 3 (Homo sapiens), O15379; recombinant HDAC3, fluorogenic peptide/trypsin coupled; actives 0.15% (n = 320,000); in the data active means inhibition above about 26%, passing the limit was not always enough; inconclusive means no clear call, values can overlap the other calls
SENP1 inh – human SENP1 catalytic domain inhibitors, primary screen, biochemical, FRET, uHTS. recombinant SENP1 catalytic domain, CyPet-SUMO1-YPet FRET cleavage. AID 624204, 2012. inhibition, % at 10 µM. actives 0.21% (n = 360,000). Sentrin-specific protease 1 (Homo sapiens), Q9P0U3;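 active means inhibition at least 30% at 10 µM, raw YFP signal under a set limit, fluorescence ratio 0.5 to 1.5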;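 further: 0% = enzyme with DMSO and 100% = no enzyme wells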
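Test system: human SENP1 catalytic domain; medium: Tris pH 8 buffer plus EDTA, NaCl, BME, BSA, NP40, catalase; incubation: 50 min reaction at room temperature; technique: FRET, CFP and YFP emission; controls: no-enzyme low control and enzyme-plus-DMSO high control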
CTSL1 counter – Fasciola hepatica cathepsin L1 inhibitors, primary screen, counter-screen for PFM18AAP inhibitor project, biochemical, QFRET, fluorogenic peptide substrate; recombinant F. hepatica cathepsin L1, Z-Leu-Arg-MCA fluorescence; inhibition, % at 5.96 µM; actives 0.49% (n = 300,000);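 active means inhibition above the mean of all tested compounds plus 3 SD, set per screening campaign, cut at about 17% in these data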;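 further: 0% = plate median of test compound wells and 100% = 1 µM Z-Phe-Ala-diazomethylketone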
M18AAP inhibitor – PfM18AAP inhibitors, malaria aminopeptidase, primary screen, biochemical, QFRET, recombinant enzyme; actives 1.2% (n = 290,000); M18 aspartyl aminopeptidase (Plasmodium falciparum 3D7); inhibition, % at 7.35 µM; AID 1822, 2009; H-Glu-NHMec fluorogenic cleavage;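 active means inhibition above the campaign mean inhibition over all tested compounds plus 3 SD, cut at about 28% in these data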;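 further: 0% = plate median of test compound wells and 100% = 2 mM ZnCl2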
FXN GAA850 act – FXN promoter activators, primary screen, cell-based, luciferase luminescence, HEK293 lucGAA850. HEK293 lucGAA850 FXN promoter luciferase reporter, 24 h; percent of 10 µM SAHA response. activation, % at 6 µM. actives 0.56% (n = 360,000);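 active means activation above the average of all compounds screened plus 3 SD, cutoff fixed separately per campaign, cut at about 7.5% in these data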;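 further: 0% = DMSO wells and 100% = 10 µM SAHA wells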
AHR act – AHR activators, primary screen, cell-based, luminescence, luciferase reporter, human; AID 2796, 2010; AHR-responsive luciferase reporter cells; Aryl hydrocarbon receptor (Homo sapiens), P35869; actives 2.5% (n = 320,000); activation, % at 5 µM; in the data active means activation above about 47%;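 further: 0% = vehicle wells and 100% = reference agonist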
Target sequence (P35869 whole entry, looked up): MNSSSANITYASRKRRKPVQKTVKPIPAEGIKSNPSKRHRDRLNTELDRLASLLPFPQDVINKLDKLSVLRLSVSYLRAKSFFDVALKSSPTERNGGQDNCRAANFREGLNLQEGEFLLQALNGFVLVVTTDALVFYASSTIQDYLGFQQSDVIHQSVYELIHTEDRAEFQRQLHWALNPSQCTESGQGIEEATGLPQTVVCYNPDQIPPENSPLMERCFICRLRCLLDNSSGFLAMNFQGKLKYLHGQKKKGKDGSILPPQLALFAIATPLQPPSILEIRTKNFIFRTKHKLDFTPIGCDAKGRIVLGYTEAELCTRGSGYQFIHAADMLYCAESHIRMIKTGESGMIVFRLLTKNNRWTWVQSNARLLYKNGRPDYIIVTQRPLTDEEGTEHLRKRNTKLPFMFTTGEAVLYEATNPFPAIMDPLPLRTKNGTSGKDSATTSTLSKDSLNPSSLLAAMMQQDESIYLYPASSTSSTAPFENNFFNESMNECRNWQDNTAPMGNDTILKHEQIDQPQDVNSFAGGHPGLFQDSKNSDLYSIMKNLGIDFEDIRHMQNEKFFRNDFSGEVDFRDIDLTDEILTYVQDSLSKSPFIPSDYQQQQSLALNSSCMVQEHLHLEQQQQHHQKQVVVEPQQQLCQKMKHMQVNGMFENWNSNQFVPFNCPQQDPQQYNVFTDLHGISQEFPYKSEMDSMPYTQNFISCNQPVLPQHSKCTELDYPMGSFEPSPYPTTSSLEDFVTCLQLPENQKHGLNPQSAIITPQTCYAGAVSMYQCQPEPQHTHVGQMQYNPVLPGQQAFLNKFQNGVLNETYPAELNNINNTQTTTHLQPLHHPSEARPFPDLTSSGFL
* marks the source's active call; other numbers are inactive results; ? = inconclusive; nt = no result given.

SMILES	HDAC3 inh	SENP1 inh	CTSL1 counter	M18AAP inhibitor	FXN GAA850 act	AHR act
COc1cc(SC)ccc1C(=O)Nc1nccs1	6	-2	3	-4	4	52*
COc1cccc(-c2nc3ccccc3s2)c1	8	6	-5	-6	3	68*
Clc1ccc(C2=NCCn3nc4ccccc4c32)cc1	8	-4	2	nt	0	79*
Cc1ccc(NC(=S)NC(=O)C2CC2)cc1Cl	9	-1	nt	1	2	nt
CSc1ccccc1C(=O)Nc1nc2ccccc2[nH]1	-6	0	2	-3	5	68*
O=C1NC[C@@H](CCCCN2C[C@H](Cc3ccc(O)cc3)N(Cc3ccccc3)C(=O)C2=O)N(CC2CCCCC2)C1=O	nt	-1	nt	nt	nt	nt
COc1ccc(OC)c(S(=O)(=O)CC(=O)c2cc3ccc(OC)cc3oc2=O)c1	1	-46	-3	10	0	2
COc1ccc(OC)c(Nc2cc3ccccc3c(=O)[nH]2)c1	-3	-41	70*	nt	-4	21
c1ccc(Cc2nc3ccccc3s2)cc1	nt	11	nt	nt	1	nt
COc1ccccc1NC(=O)c1cnc2n(c1=O)CCS2	8	1	2	2	3	67*
CCN1CCN(C(CNS(=O)(=O)c2ccc(F)cc2)c2cccnc2)CC1 (centres undefined)	-4	-1	-3	-3	-2	2
CCN(CC)c1ccc(/C=N/NC(=O)c2cc3ccccc3[nH]2)cc1	-4	-30	5	-50	4	58*
O=[N+]([O-])c1cc(/C=N/N/C(=N/c2ccccn2)c2ccccn2)ccc1O	10	34*	3	8	3	2
CC(C)CNc1nnnc2c1sc1nc(N3CCOCC3)c3c(c12)CC(C)(C)SC3	-3	-31	3	-2	2	-1
COc1cc(/C=C2\CCC/C(=C\c3ccc(O)c(OC)c3)C2=O)ccc1O	7	-24	6	15	-1	-2
COc1ccc(NC(=O)Cc2c(F)c(F)c(F)c(F)c2F)cc1OC	0	0	10	-11	-1	4
O=S(=O)(c1ccc(NC(=S)NC2CCCC2)cc1)N1CCCC1	1	3	-1	-1	2	1
CC1CCCC(C)N1C(=O)COC(=O)c1ccc(F)c(S(=O)(=O)N2CCOCC2)c1 (centres undefined)	-2	2	-3	-7	1	-2
Cn1cc(C(=O)N/N=C/c2cc(Br)cs2)c2ccccc21	7	nt	-6	-3	nt	50*
O=C(C1=NN[C@@H]2C(=O)N(c3cccc(F)c3)C(=O)[C@H]12)c1ccc2ccccc2n1	1	-39	-2	-4	1	99*
COc1ccc(CN2CC(C(=O)NCCCN3CCOCC3)CC2=O)cc1 (centres undefined)	2	2	21*	9	-2	1
CN(C)c1ccc(/C=N/NC(=O)c2ccccc2)cc1	2	-2	2	-1	5	47*
O=C(O)c1cccc(-c2noc(-c3cccc(Cl)c3)n2)c1	0	1	nt	nt	1	-5
CCOc1c(Cl)cc(/C=N/NC(N)=S)cc1OC	7	0	26*	7	2	7
Brc1cccc(-c2nc(-c3ccncc3)no2)c1	-14	0	2	-1	2	52*
SMILES	HDAC3 inh	SENP1 inh	CTSL1 counter	M18AAP inhibitor	FXN GAA850 act	AHR act
O=C1NC(N2CCOCC2)=N/C1=C/c1ccc2c(c1)OCO2	1	-115	1	-3	-1	54*
CC1CCN(c2nc3c(N)ncnc3n2[C@@H]2O[C@H](CO)[C@@H](O)[C@H]2O)CC1	-6	1	-1	2	-1	1
OC(c1cccc(Cl)c1)c1nc(/C=C/c2ccccc2)cs1 (centres undefined)	nt	1	nt	nt	2	nt
COC(=O)N/N=C/c1cn(Cc2ccccc2F)c2ccccc12	6	1	1	1	5	58*
Cc1cc(OCC(=O)NCc2ccncc2)c2c(C)cc(=O)oc2c1	-23	1	4	2	-1	61*
COc1ccc(/C=N/Nc2nc3ccccc3s2)cc1O	nt	1	nt	21	6	nt
CCCNC(=O)c1cc(-c2ccc3c(c2)OCO3)on1	5	0	-4	0	2	7
CCN(CC)c1ccc2c(-c3ccc(S(=O)(=O)O)cc3S(=O)(=O)[O-])c3ccc(=[N+](CC)CC)cc-3oc2c1	4	34*	6	5	-4	14
CC[C@@H](C)[C@H](NC(=O)OC(C)(C)C)c1nnc(S(=O)(=O)Cc2cc(C)ccc2C)o1	17	1	76*	-152	-3	8
CCOc1ccccc1-c1c2cc(O)c(=O)cc-2oc2cc(O)c(O)cc12	nt	-27	nt	30*	-1	nt
CCCCOc1ncnc2c1[nH]c1ccccc12	-13	-17	-1	-1	2	50*
CC1Cc2ccccc2N1C(=O)CN1C(=O)NC2(CCCCC2)C1=O (centres undefined)	0	0	nt	nt	2	0
COc1ccc(-c2ccc3c(c2)S(=O)(=O)c2cccc(C(=O)NCc4cccc(OC(F)(F)F)c4)c2C3=O)cc1OC	6	-31	nt	nt	0	2
CCOC(=O)C1(C)CCCCCN1C(=O)/C=C/c1ccccc1 (centres undefined)	nt	1	nt	nt	0	nt
C=CCn1c(-c2cccc([N+](=O)[O-])c2)n[nH]c1=S	8	3	1	24	0	0
Cc1ccc(N(C)S(=O)(=O)c2ccc(-c3ccc(=O)[nH]n3)s2)cc1C	3	1	-2	1	1	2
O=C(Nc1nc2ccccc2[nH]1)c1cccc([N+](=O)[O-])c1	-4	-3	2	6	7	50*
COCCC(=O)N1CCc2ccc(NC(=O)c3ccc(C(F)(F)F)cc3)cc2C1	9	2	8	-10	-1	72*
CN(C)S(=O)(=O)c1ccc(S(=O)(=O)N(Cc2ccco2)Cc2ccccc2Cl)cc1	-5	0	36*	-4	5	0
N#CC(c1ccccc1O)N1N=C(c2ccccc2)CC1c1ccccc1 (centres undefined)	7	-2	-4	0	8.2*	17
S=C(NCc1ccco1)NCc1ccco1	nt	-2	nt	nt	0	nt
Cc1noc(-c2ccccc2)c1NC(=O)Nc1ccc2nc([C@H]3C[C@H](O)[C@@H](CO)O3)[nH]c2c1	nt	3	nt	nt	-2	nt
CCCN1CCC(C)(C(=O)Nc2cccc(OC(C)C)c2)C1 (centres undefined)	nt	-1	nt	nt	-1	nt
NNC(=O)c1ccc(COc2ccc(Br)cc2)o1	0	2	1	-9	1	78*
